Compound activity: PubChem, Johns Hopkins Ion Channel Center
KCNK9 inh: KCNK9 potassium channel inhibitors, primary screen, HEK293 cells, thallium flux | Potassium channel subfamily K member 9 (Homo sapiens), Q9NPC2 | FluxOR thallium flux fluorescence; stronger effect = lower value | B-score at 10 µM | actives 1.2% (n = 310,000) | AID 488922, 2010;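 active = ratio B-score over 3 SD below the library mean, with starting fluorescence within 5 SD of its mean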;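 also: negative B-score means less thallium flux so channel inhibition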
KCNK3 block: human KCNK3 channel inhibitors, primary screen, CHO cells, FluxOR thallium flux, B-score | Potassium channel subfamily K member 3 (Homo sapiens), O14649 | FluxOR fluorescence; stronger effect = lower value | B-score at 10 µM | actives 0.84% (n = 340,000);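 active = B-score under library mean minus 4 SD, starting fluorescence ratio at most library mean plus 5 SD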;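 also: more negative B-score means stronger inhibition of thallium flux through KCNK3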
Target sequence (O14649 whole entry, looked up): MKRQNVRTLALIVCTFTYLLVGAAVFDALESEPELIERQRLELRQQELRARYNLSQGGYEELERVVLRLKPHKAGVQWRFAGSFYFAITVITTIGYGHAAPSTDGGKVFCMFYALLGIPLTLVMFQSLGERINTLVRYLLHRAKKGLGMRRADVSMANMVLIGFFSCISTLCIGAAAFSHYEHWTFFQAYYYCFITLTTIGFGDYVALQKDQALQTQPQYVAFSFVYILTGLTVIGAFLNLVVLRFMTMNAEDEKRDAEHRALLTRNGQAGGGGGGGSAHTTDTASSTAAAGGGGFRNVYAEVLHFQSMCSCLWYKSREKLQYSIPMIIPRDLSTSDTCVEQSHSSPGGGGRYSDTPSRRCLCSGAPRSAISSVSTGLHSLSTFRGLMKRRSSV
KCNQ1 block: inhibitors of human KCNQ1 channel, primary screen, cell-based, thallium flux, high-throughput | actives 1.3% (n = 310,000) | CHO-K1 KCNQ1, FluxOR thallium flux fluorescence; stronger effect = higher value | AID 2642, 2010 | B-score at 10 µM | Potassium voltage-gated channel subfamily KQT member 1 (Homo sapiens), P51787;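 active = compounds whose thallium flux B-score, printed positive for inhibition, exceeds three library SD while starting fluorescence stays within three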;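 also: channel opened by potassium depolarization with thallium stimulus after 20 min compound exposure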
hERG protect: hERG rescue from dofetilide block, primary screen, cell-based, CHO-hERG, FluxOR thallium flux, dofetilide IC70 | activation (rescue from dofetilide block), less the hit threshold, % at 10 µM | actives 0.51% (n = 310,000) | dofetilide IC70 present | Voltage-gated inwardly rectifying potassium channel KCNH2 (Homo sapiens), Q12809;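 active = activation above the mean of controls blocked by dofetilide plus 5 SD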;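 also: thallium influx through hERG after potassium depolarization seen as dye fluorescence rise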
KCNQ1 act: potentiators or activators of KCNQ1 channel, primary screen, cell-based, thallium flux, high-throughput; actives 0.35% (n = 310,000); B-score at 10 µM; Potassium voltage-gated channel subfamily KQT member 1 (Homo sapiens), P51787; CHO-K1 KCNQ1, thallium flux FluxOR fluorescence; stronger effect = higher value;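 active = fluorescence ratio B-score, a plate-corrected score, at least three library SD, with initial intensity B-score within 5 SD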
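assay system = CHO-K1 cells stably expressing KCNQ1 | medium = assay buffer, equal DMSO in all wells | timing = 37 °C overnight plating, 90-min dark dye load, 20-min compound pretreatment | measured by = kinetic FluxOR thallium fluorescence, 10-s 1-Hz baseline, 110-s post-stimulus read | measure = fluorescence change relative to baseline, converted to B score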
An asterisk follows results filed as active; i = inactive; . = no result given. Hits are enriched below; roughly 3.1% of the tested compounds scored in any of these assays.

SMILES	KCNK9 inh	KCNK3 block	KCNQ1 block	hERG protect	KCNQ1 act
CCN(CC)C(=O)Cn1cc(/C=C2\C(=O)NC(=O)N(c3ccccc3F)C2=O)c2ccccc21	i	i	i	-12.5	i
Cc1ccc(C(=O)NC(O)C(Cl)(Cl)Cl)cc1 (centres undefined)	i	i	i	-9.7	i
CCOc1ccc(-n2c(O)c(/C=C3\C=Nc4ccccc43)c(=O)[nH]c2=O)cc1	i	i	9*	-4.6	i
CCc1ccc(N2C(=O)NC(=O)C(CCc3ccncc3)(CCc3ccncc3)C2=O)cc1	i	i	i	-1.6	i
COC(=O)c1c(C)[nH]c(C(=O)C(C)[N+]23CCN(CC2)CC3)c1C (centres undefined)	i	i	i	-10.5	i
COc1ccc(N2C(=O)NC(=O)C(CCc3ccncc3)(CCc3ccncc3)C2=O)cc1	i	i	i	4.6*	i
COc1ccc(NP(=O)(Oc2ccc(Cl)cc2)Oc2ccc(Cl)cc2)cc1OC	-7.05*	i	i	-10.6	i
COC(=O)C1CN(C#N)N(c2ccc(Cl)cc2)C12c1ccccc1-c1ccccc12 (centres undefined)	-8.91*	i	i	-4.6	i
COc1ccc(CCNCc2c(OC)ccc3ccccc23)cc1	i	i	i	-14.2	i
CC(C)n1cc(C(=O)N(CC(=O)NC(C)(C)C)Cc2ccccc2)cn1	i	i	i	-2.5	i
Cc1cccc(OP(=O)(Nc2ccc(F)cc2)Oc2cccc(C)c2)c1	i	i	8*	-29.8	i
Oc1ccc(CC2(N3CCCC3)CCCCC2)cc1	i	i	i	7.7*	i
CCOc1ccc(N=C2SCCCN2C)cc1	i	i	i	-8.2	i
COc1ccc(OC)c(NP(=O)(Oc2ccccc2)Oc2ccccc2)c1	i	i	i	-5.0	i
COc1ccccc1CN1CCCC(C(=O)c2ccccc2OC)C1 (centres undefined)	i	i	i	-5.5	i
N#CC1=C(N)Oc2c(c(=O)oc3ccccc23)C1c1cccnc1 (centres undefined)	i	i	i	18.2*	i
CCCCCCCSc1cc(OC)c(CCN(C)C)cc1OC	i	i	i	-26.3	i
CC(C)CNC(=O)/C=C/C=C/CCCCCC/C=C/c1ccc2c(c1)OCO2	.	-9.42*	.	.	.
Cn1c(O)c(Cc2cccc(Cl)c2Cl)c(=O)n(C)c1=O	i	i	i	-3.6	i
COc1ccccc1OCC(=O)Nc1ccc(Cl)cc1C(=O)c1ccccc1	i	i	i	-3.9	i
Cc1ccc(OP(=O)(Nc2cccc(C)c2)Oc2ccc(C)cc2)cc1	i	i	6*	-3.5	i
Cn1cc(/C=C2\C(=O)NC(=O)N(c3ccccc3)C2=O)c2ccccc21	-7.99*	i	i	-8.3	i
COc1ccc(NC(c2ccccc2)P(=O)(Oc2ccccc2)Oc2ccccc2)cc1 (centres undefined)	-6.58*	i	i	-3.7	i
CC(O)(CS(=O)(=O)c1ccccc1)C(=O)Nc1cccc(C(F)(F)F)c1 (centres undefined)	i	i	i	-8.2	i
Cc1ccc(-c2cc(-c3ccc(C)cc3)[n+](-c3ccc(C(=O)O)cc3)c(-c3ccc(C)cc3)c2)cc1	i	i	i	-2.1	i
SMILES	KCNK9 inh	KCNK3 block	KCNQ1 block	hERG protect	KCNQ1 act
CCCCCCC(C)(C)c1ccc([C@@H]2C[C@H](O)CC[C@H]2CCCO)c(O)c1	.	-10.8*	.	.	.
CN(C)c1ccc(/C=C/[N+](=O)[O-])cc1	i	i	12*	-17.2	i
N#CCCn1cc(C(=O)Nc2ccccc2Cl)c(-c2ccc(F)cc2)n1	i	i	i	8.2*	i
O=C1NC(=O)C(Nc2ccc(Cl)c(Cl)c2)C(=O)N1	.	i	.	.	.
N#Cc1ccc(C(=O)N2Cc3cnnn3-c3ccccc3C2C#N)cc1 (centres undefined)	.	i	.	.	.
CN1CCC(C)(O)C2CCCCC21 (centres undefined)	i	i	i	-1.6	i
CC1(C)C[C@H]2C=C(C=O)[C@]3(C=O)C[C@]3(C)[C@H]2C1	i	i	i	-20.6	21*
O=S(=O)(c1ccccc1)N1CCCCC1c1cccnc1 (centres undefined)	i	i	i	8.4*	i
CC1(C)C(C(=O)N2CCN(c3ccc(Cl)cc3)CC2)C1(C)C	i	i	i	-7.5	i
O=C(Nc1ccc(Cl)cc1)O/N=C(\c1ccccc1)c1ccccn1	i	i	i	-10.4	i
CCc1cc(=O)[nH]c(SCCCF)n1	i	i	i	-5.4	i
O=c1c2ccccc2nc(/C=C/c2ccccc2O)n1-c1ccccc1O	i	i	i	-6.2	i
CC1(C)CSC(=NCc2ccccc2)N1	i	i	i	-6.1	7*
CCOc1ccccc1OCC(=O)Nc1ccc(Cl)cc1C(=O)c1ccccc1	i	i	6*	-5.7	i
O=c1[nH]c(O)c(/C=C2/C=CC(c3cc(Cl)ccc3Cl)=N2)c(=O)[nH]1	i	i	i	7.2*	i
CCC(CC)C1C(C#N)=C(N)Oc2c1c(=O)oc1ccccc21 (centres undefined)	i	i	i	-5.0	i
CCCCn1c(O)c(C(=O)/C=C/c2ccc3c(c2)OCO3)c(=O)[nH]c1=O	i	i	i	1.0	i
COc1cccc(OP(=O)(Nc2ccccc2)Oc2cccc(OC)c2)c1	i	-9.14*	i	-4.6	i
CCCCCSc1cc(OC)c(CCN)cc1OC	i	i	6*	-11.7	i
O=C(O)c1[nH]c(=O)[nH]c(=O)c1F	i	i	i	-6.8	i
Cc1cc(N2CCCC2)ccc1C=C(C#N)C#N	-6.71*	i	12*	-26.9	i
CCCOC(=O)c1ccc(-[n+]2c(-c3ccccc3)cc(-c3ccccc3)cc2-c2ccccc2)cc1	-7.7*	i	12*	-36.4	i
CC(=O)OC(C)(C)/C=C/C(=O)[C@](C)(O)C1[C@H](O)C[C@@]2(C)C3CC=C4C(C[C@H](O)C(=O)C4(C)C)[C@]3(C)C(=O)C[C@]12C (some centres undefined)	.	i	.	.	.
Oc1cccc2cccnc12	-10.6*	.	i	-1.7	i
